Results as given in paper PMC3304100 (Molecular Pharmaceutics, 2011).

Assays:
[1] = biological target: T1, hPepT1 (Homo sapiens, UniProt P46059); experiment: Uptake in hPepT1 transfected vs non-transfected HeLa cells; assay type: cell-based; details: 1mM, pH 6.0, 45 min, 37°C, n=3
T1 sequence (P46059 1-708): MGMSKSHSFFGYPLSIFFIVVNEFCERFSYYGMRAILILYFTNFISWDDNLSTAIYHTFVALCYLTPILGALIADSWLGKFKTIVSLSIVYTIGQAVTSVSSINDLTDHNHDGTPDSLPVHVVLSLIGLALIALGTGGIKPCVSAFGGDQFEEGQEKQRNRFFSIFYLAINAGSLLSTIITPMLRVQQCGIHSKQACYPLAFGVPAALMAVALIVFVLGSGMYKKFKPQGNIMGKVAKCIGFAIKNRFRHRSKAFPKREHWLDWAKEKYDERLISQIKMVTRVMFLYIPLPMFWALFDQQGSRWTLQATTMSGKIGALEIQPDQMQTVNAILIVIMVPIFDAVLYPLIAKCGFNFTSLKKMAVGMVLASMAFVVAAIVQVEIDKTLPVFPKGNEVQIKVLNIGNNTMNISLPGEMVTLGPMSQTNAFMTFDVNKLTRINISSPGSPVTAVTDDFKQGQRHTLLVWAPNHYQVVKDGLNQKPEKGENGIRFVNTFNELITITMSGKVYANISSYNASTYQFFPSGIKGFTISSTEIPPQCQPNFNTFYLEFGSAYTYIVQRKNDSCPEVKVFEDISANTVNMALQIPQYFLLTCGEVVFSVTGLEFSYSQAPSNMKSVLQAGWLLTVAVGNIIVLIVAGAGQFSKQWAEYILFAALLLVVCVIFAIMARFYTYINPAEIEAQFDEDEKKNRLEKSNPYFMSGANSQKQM
How it was run: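 HeLa cells transduced with hPepT1-carrying adenovirus and used two days post-infection; non-transfected HeLa cells served as control. Cells were washed with pH 6.0 uptake buffer, then exposed to test compound (1mM) in uptake buffer at 37°C for 45 min and washed ice-cold. They were extracted in methanol:water (50:50) for 1 h at room temperature, and the supernatant was filtered and quantified by LC-MS. Sample protein was measured by DC assay against a BSA standard.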

[2] = test system: rat gut wall; experiment: In situ single-pass intestinal perfusion in rats; assay type: in vivo; details: pH 5.5, n=4, metoprolol co-perfused as reference
How it was run: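 Fasted (12–18 h) male Wistar rats (250–280 g), ketamine-xylazine im. ~10 cm jejunal, mid-intestinal or ileal segment cannulated and perfused at 0.18 ml/min with pH 5.5 MES buffer, 290 mosm/l, containing phenol red and metoprolol. Drug concentration = highest oral dose/250 ml. After 1 h to steady state, outlet sampled every 10 min for 1 h; HPLC. Peff by plug-flow model, water-flux corrected, R 0.2 cm.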

[3] = cited from earlier work

Uptake in HeLa/hPepT1 cells compared to non-transfected HeLa cells [1]	Effective permeability (Peff), in words [2]	Structure (SMILES)	Absolute oral availability [3]
~ 5 fold		CC(C)[C@H](N)C(=O)OCCOCn1cnc2c(=O)[nH]c(N)nc21 [Valacyclovir]	
	absolutely no permeability	CC(=O)N[C@H]1[C@H]([C@H](O)[C@H](O)CO)OC(C(=O)O)=C[C@@H]1N=C(N)N [Zanamivir]	approximately 2%
